The values that follow come from PubChem BioAssay AID821 (SRMLSC, 2007).

Calls of active or inactive are those of the source.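 Rule for the calls: active = compounds whose fitted half-maximal concentration for reducing fibroblast viability is 100 µM or lower; inactive = the rest.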

A short description of this test: inhibition of LL 47 lung fibroblast growth, concentration-response curve, selectivity screen for endothelial cell growth inhibitor project, cellular system, ATP luminescence readout (AID 821).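 Note: 100% = median of untreated cell-only wells and 0% = no luminescence.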 To be noted: LL 47 lung fibroblast viability, ATP luminescence; at 20 µM (top of the series). In outline:
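assay system = LL 47 human lung fibroblasts | quantity = 1,150 cells per well | compound = dose series 0.039–20 µM final, 0.2% DMSO | incubation = overnight cell settling, then 72 h compound exposure at 37 °C | signal = CellTiter-Glo luminescence readout of viable cells | read-out basis = % viability versus median cell-only wells, four-parameter EC50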

For the compound `CCOc1ccc(Nc2oc(-c3ccc(Cl)cc3)nc2C#N)cc1`, the viability is 106% (inactive).

Turning to `Oc1ccccc1NCC(O)Cn1ccc2ccccc21` (stereo not drawn), the viability was 98.6% (inactive).

For the compound `CCOC(=O)c1sc(NC(=O)CSc2nnnn2-c2ccc(C)cc2C)nc1C`, the viability is 81.2% (inactive).

For `Cc1cccc2c1N(CCCOc1ccc(C(C)(C)C)cc1)C(=O)C2=O`, the viability was 92.2% (inactive).

As to `COc1cc(/C=c2\s/c(=C(/C#N)C(=O)N3CCCC3)n(-c3ccccc3)c2=O)ccc1O`, the viability is 104% (inactive).

`CCC(C)[C@@H](NC(=O)OC(C)(C)C)c1nnc(S(=O)(=O)Cc2cccc(C)c2)o1` (stereo partly drawn): the viability is 91.4% (inactive).

Regarding `Cc1ccccc1-c1nc(CN2CCC(C(=O)NCCC3=CCCCC3)CC2)c(C)o1`, the viability is 87.6% (inactive).

Regarding `CC1(C)Cc2c(C#N)c(N3CCN(C(=O)c4ccco4)CC3)nc(Cc3ccccc3)c2CO1`, the viability is 87.4% (inactive).

As for `Cc1c(CCOC(=O)C2C3CC4CC(C3)CC2C4)sc[n+]1CC(=O)c1ccc(Br)cc1` (stereo not drawn), the viability was 93.4% (inactive).

In the case of `COC(=O)c1ccc2c(=O)n(Cc3ccco3)c(SCC(=O)Nc3ccccc3Cl)nc2c1`, the viability was 104% (inactive).

With `Cc1nc2sccn2c(=O)c1CCN1CCC(=C(c2ccc(F)cc2)c2ccc(F)cc2)CC1`, the viability was 91.4% (inactive).

Consider `CCOc1cc(C(=O)CSc2nnc(CNc3ccc(Cl)cc3)o2)ccc1NC(=O)CC`, for which the viability is 96% (inactive).

For the compound `COC(=O)C1=C(O)/C(=C\c2ccc(CNC(=O)C(=O)Nc3ccc(C)c(C)c3)o2)N=C1C`, the viability is 101% (inactive).

As for `Cc1ccsc1/C=C/C1=Cc2c(sc(NC(=O)CSc3n[nH]c(N)n3)c2C#N)C(C)(C)C1`, the viability is 112% (inactive).

Take `COc1cccc(-c2nnc(Nc3nc4c(F)cccc4s3)o2)c1`: the viability is 84.7% (inactive).

With `CC1CCc2sc3nc(N4CCN(CCO)CC4)n4ncnc4c3c2C1` (stereo not drawn), the viability was 96.4% (inactive).

`CC12CCC(=O)C=C1CCC1C2CCC2(C)C(O)CCC12` (stereo not drawn): the viability was 95.3% (inactive).

`O=C(CCN1CCN(Cc2ccccc2)CC1)Nc1ccc(OCc2ccccc2)cc1`: the viability is 97.3% (inactive).

Regarding `CC1(C)CSC(=S)N1S(=O)(=O)c1ccccc1`, the viability is 115% (inactive).

On to `CCCCCn1c(CN2CCN(c3cc(Cl)ccc3C)CC2)nc2c1c(=O)[nH]c(=O)n2C`, for which the viability was 81.2% (inactive).

For `CCCCCCn1c(SCC(=O)c2c(N)n(C)c(=O)n(C)c2=O)nc2ccccc21`, the viability was 98.8% (inactive).

Take `CCCc1ccc(Oc2c(-c3ccc(O)c(C)c3O)n[nH]c2C)cc1`: the viability is 97.3% (inactive).

Take `CCOc1cc(/C=C\c2[nH]c(=O)[nH]c(=O)c2[N+](=O)[O-])ccc1OC(C)CC` (stereo not drawn): the viability is 90.9% (inactive).

On to `COc1ccc2[nH]cc(C(=O)CN3CCN(C4CCCCC4)CC3)c2c1`, for which the viability is 103% (inactive).

Turning to `CCCCC(=O)O[C@H]1CC[C@H]2[C@@H]3CCc4cc(O)ccc4[C@H]3CC[C@]12C`, the viability is 84% (inactive).

With `O=S(=O)(Nc1cccnc1)c1ccc(C2CCCCC2)cc1`, the viability was 100% (inactive).

Consider `COc1ccc(-c2cc(C(=O)Nc3cc(C)n(Cc4ccc(Cl)cc4)n3)no2)cc1OC`, for which the viability was 102% (inactive).

Consider `c1ccc2c(c1)oc1c(NCCCN3CCOCC3)ncnc12`, for which the viability is 95.2% (inactive).

Turning to `CCn1c(=N)n(CC(=O)C23CC4CC(CC(C4)C2)C3)c2ccccc21`, the viability was 86% (inactive).

Turning to `COc1ccccc1-c1cc(C(=O)Nc2cc(C)n(Cc3ccc(Cl)cc3)n2)no1`, the viability is 86% (inactive).

With `c1ccc(-c2nccc(-c3ccc(-n4cnc5ccccc54)cc3)n2)cc1`, the viability was 115% (inactive).

With `CCCCc1oc2ccccc2c1C(=O)c1cc(I)c(OCCN(CC)CC)c(I)c1`, the viability was 88% (inactive).

Regarding `O=c1/c(=C/c2ccco2)sc2n1CN(c1cccc(Br)c1)CN=2`, the viability was 106% (inactive).

With `COc1ccc(OC)c2sc(N3CCCCC3)nc12`, the viability was 96.8% (inactive).

With `CC1CCN(S(=O)(=O)c2ccc(NC(=O)Cn3nnc(-c4ccccc4F)n3)cc2)CC1`, the viability was 90.8% (inactive).

In the case of `CC1=C(C)CS(=O)N(S(=O)(=O)c2ccccc2)C1` (stereo not drawn), the viability is 86.9% (inactive).

As for `CCOC(=O)c1cnc(-n2nc(C)cc2C)nc1NCc1ccc2c(c1)OCO2`, the viability is 96.5% (inactive).

`COCCCNC(=O)c1ccc2c(=O)n(Cc3ccc4c(c3)OCO4)c(=S)[nH]c2c1`: the viability was 106% (inactive).

Take `O=C(CCSc1ccc(Cl)cc1)N1CCN(c2ncccn2)CC1`: the viability is 96.4% (inactive).

Take `Cc1ccc2[nH]c(=O)c(C3C(C#N)=C(N)Oc4c3ccc3cccnc43)cc2c1` (stereo not drawn): the viability is 86.9% (inactive).

For `Cc1cc(NCCCN2CCOCC2)n2ncc(-c3ccc(Cl)cc3)c2n1`, the viability is 84.9% (inactive).

Consider `O=c1[nH]c(=O)n(Cc2ccccc2)c2nc(-c3ccco3)cc(C(F)(F)F)c12`, for which the viability is 81% (inactive).

`Cc1ccc2[nH]c3c(c2c1)CCC3=O`: the viability is 110% (inactive).

As to `Cc1nc2cc(N3CCCCC3)c(NC(=O)c3cccnc3)cc2c(=O)n1Cc1ccccc1`, the viability is 91.8% (inactive).

For the compound `CC1CCC(C(=O)c2c(O)c3ccccc3oc2=O)CC1` (stereo not drawn), the viability is 88.2% (inactive).

As to `Cc1sc2nc(SCC(=O)c3cccs3)n(Cc3ccco3)c(=O)c2c1C`, the viability was 87% (inactive).

Regarding `Cc1cc(C)n(-c2nc(SCC(=O)N3CCCC3)c3c4c(sc3n2)CCCC4)n1`, the viability is 113% (inactive).

In the case of `COc1cc2c(C(=O)NCc3ccc4c(c3)OCO4)cn(CC(C)C)c(=O)c2cc1OC`, the viability was 106% (inactive).

As for `COc1cc2cc(C(c3nnnn3C3CCCC3)N3CCc4ccccc43)c(=O)[nH]c2cc1OC` (stereo not drawn), the viability was 92.9% (inactive).

As for `CCCCCCn1c(O)c(C=NC2CCCCC2N)c(=O)[nH]c1=O` (stereo not drawn), the viability was 113% (inactive).

With `COc1cc(N=c2ssnc2Cl)c(OC)cc1Cl`, the viability is 88.6% (inactive).

In the case of `Cc1sc2nc(SCC(=O)NCc3ccco3)n(CCc3ccccc3)c(=O)c2c1C`, the viability is 121% (inactive).

For `COc1cc(NC(=O)Nc2ccccc2)c(OC)cc1NC(=O)CN1CCCCC1`, the viability is 82.8% (inactive).

Regarding `Cc1ccc(C(=O)Nc2ncc(Cc3ccccc3)s2)o1`, the viability was 103% (inactive).

`O=C(CCC1CCCC1)c1c(O)c2ccccc2oc1=O`: the viability was 93.9% (inactive).

Consider `c1cc2c3c(cccc3c1)NC1(CCCCCC1)N2`, for which the viability is 86.2% (inactive).

Regarding `Brc1cccc(-c2nnc3sc(CNC4CCCC4)cn23)c1`, the viability is 96.9% (inactive).

For `CCOC(=O)N1CCN(c2ncnc3c2oc2nc(C(C)C)c4c(c23)CCC4)CC1`, the viability was 108% (inactive).

With `CC1(C)Nc2ccc(O)cc2-c2c1ssc2=S`, the viability was 92.1% (inactive).

In the case of `COc1cccc(C(=O)CSc2nnc(-c3cc(OC)cc(OC)c3)o2)c1`, the viability is 91.3% (inactive).

With `O=S1(=O)c2ccccc2N=NN1Cc1cc(Cl)cc(Cl)c1`, the viability was 84.5% (inactive).

Turning to `CCCOC(=O)c1ccc(Oc2c(-c3ccc(OC)cc3O)n[nH]c2C)cc1`, the viability is 97.5% (inactive).

Turning to `O=C(COc1nc2ccccc2nc1N1CCOCC1)N1CCc2ccccc21`, the viability was 95.5% (inactive).

Regarding `N=C1C(c2nc(-c3ccc(Cl)cc3)cs2)=C(O)CN1CCCN1CCOCC1`, the viability is 118% (inactive).

On to `O=C(COc1ccc(Cl)cc1)Nc1ccccc1C(=O)NCc1ccco1`, for which the viability was 82.7% (inactive).

For `Cn1c(=O)c2c(nc(Oc3ccc4c(c3)OCO4)n2Cc2ccc(Cl)cc2)n(C)c1=O`, the viability is 87.5% (inactive).

As for `Cc1cc(C)n(-c2nc(Nc3ccccc3C)nc(-n3nc(C)cc3C)n2)n1`, the viability was 97.1% (inactive).

`N#Cc1nc(COc2ccc(-c3ccccc3)cc2)oc1NCCCN1CCOCC1`: the viability is 91.9% (inactive).

With `Cc1occc1-c1nnc(SCC(=O)NCc2cccs2)n1-c1ccc(F)cc1`, the viability is 99.1% (inactive).

On to `COc1ccc2nc(NC(=O)CSC3=NCCS3)sc2c1`, for which the viability is 110% (inactive).

Consider `Cc1cccc(-c2nc(CN3CCCC(C(=O)NC4CCC(C)CC4)C3)c(C)o2)c1` (stereo not drawn), for which the viability was 85.4% (inactive).

Regarding `CCOC(=O)c1c(OCC)[nH]c2c1cc(O)c1ccccc12`, the viability was 117% (inactive).

Consider `COC(=O)c1cc(COc2ccc3c(c2)oc(=O)c2ccccc23)c(C)o1`, for which the viability was 120% (inactive).

Regarding `CCn1nc(C(=O)NC2=NCCS2)c2ccccc2c1=O`, the viability was 103% (inactive).

As for `C=CCOC(=O)C1=C(C)NC(SCC(=O)Nc2nccs2)=C(C#N)C1c1cccs1` (stereo not drawn), the viability is 91.3% (inactive).

As to `OC(C#Cc1ccccn1)c1cccs1` (stereo not drawn), the viability was 98.2% (inactive).

`N=c1nc(N)nc2n1NC(c1ccc(F)cc1)=CS2`: the viability was 104% (inactive).

For the compound `CCn1c(SCC(=O)Nc2ccc3c(c2)oc2ccccc23)nnc1-c1ccc(N)cc1`, the viability is 97.6% (inactive).

Turning to `CC(C)OCCCN1C(=O)c2[nH]nc(-c3ccccc3O)c2C1c1cccc(Cl)c1` (stereo not drawn), the viability was 98.3% (inactive).

As to `CC(=O)Oc1ccc(N2C(=O)C3C(C2=O)C2(C)C=CC3(C)O2)cc1` (stereo not drawn), the viability is 103% (inactive).

For the compound `CSc1nnc2n(-c3ccc(C)cc3)c(=O)c3c4c(sc3n12)COC(C(C)C)C4` (stereo not drawn), the viability is 109% (inactive).

For the compound `CCOC(=O)N1CCc2c(sc(NC(=O)c3ccc(S(=O)(=O)N4CCCC4)cc3)c2C#N)C1`, the viability was 81.6% (inactive).

Regarding `Cc1cc(C)c2oc(-c3cccc(NC(=O)c4ccc(F)cc4)c3)nc2c1`, the viability is 104% (inactive).
